Measured values as given in article PMC3355950 (The Journal of Neuroscience, 2012).
In brackets after ≈: the same amount, converted by molar mass.

Assays:
[1] = target: GluN1/2A-(2D S1) (Rattus norvegicus, UniProt P35439+Q00959, A414R/D421P/DELINS438-452SQLNRTHSPPPDAPRPE/E427G/I408V/I422A/K454R/K466R/K472G/L425I/N404Q/N432D/N490D/N491G/R469H/S407T/S468A/S538A/T426S/T433S/T474S/V409A/V430I/V471I/V489I/V501F/V506D/V509I/V521I); assay: Two-electrode voltage-clamp recordings, Xenopus oocytes; assay type: cell-based; settings: 100 μM glutamate + 3 μM glycine
Method in brief: (§1)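 cRNA from linearized constructs injected into female Xenopus laevis oocytes. Two-electrode voltage clamp done 3–4 d later at 23°C, holding at −40 mV, in 90 NaCl, 1 KCl, 10 HEPES, 0.5 BaCl₂, 0.01 EDTA (mM), pH 7.4. […] Max inhibition is (control − residual at saturating compound)/control.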

[2] = target: GluN1/GluN2A V783L (Rattus norvegicus, UniProt P35439+Q00959, V783L); assay: Two-electrode voltage-clamp recordings, Xenopus oocytes; assay type: cell-based
[3] = target: GluN1/2A-(2D S2) (Rattus norvegicus, UniProt P35439+Q00959, D675E/D715E/E790M/F680L/F708Y/G712R/G740R/G786D/H674Q/I755V/K668R/K738M/M788I/N696S/P770R/Q661T/Q703S/Q766H/Q774P/R681K/R692K/R711P/R741K/S677Y/S719Q/S758T/T663S/T706V/T722A/T793R/T797S/V718T/V783L/Y676Q/Y700D/Y754K); assay: Two-electrode voltage-clamp recordings, Xenopus oocytes; assay type: cell-based; settings: 100 μM glutamate + 3 μM glycine; N.E. = no effect at 10 μM TCN-201
Method in brief: as §1

[4] = target: GluN1 I519A co-expressed with GluN2A (Rattus norvegicus, UniProt P35439+Q00959, I519A); assay: Two-electrode voltage-clamp recordings, Xenopus oocytes; assay type: cell-based; settings: 100 μM glutamate + 3 μM glycine
[5] = target: GluN1/GluN2A V783S (Rattus norvegicus, UniProt P35439+Q00959, V783S); assay: as above; assay type: cell-based; settings: 100 μM glutamate + 3 μM glycine
[6] = target: GluN1/GluN2A G786D (Rattus norvegicus, UniProt P35439+Q00959, G786D); assay: as above; assay type: cell-based; settings: 100 μM glutamate + 3 μM glycine
[7] = Maximum solubility in extracellular oocyte recording solution; assay type: physicochemical; settings: aqueous buffer
[8] = target: GluN1/GluN2D (Rattus norvegicus, UniProt P35439+Q62645); assay: Two-electrode voltage-clamp recordings, Xenopus oocytes; assay type: cell-based; settings: 100 μM glutamate + 3 μM glycine; N.E. = no effect at 10 μM TCN-201
Method in brief: as §1

[9] = target: GluN1/2D-(2A S1) (Rattus norvegicus, UniProt P35439+Q62645, A432V/A445I/A493S/A563S/D455N/D515N/D531V/DELINS461-477KFVKINNSTNEGMNV/F526V/G450E/G497K/G516N/H494R/I448L/I453V/I496V/I514V/I534V/I546V/P444D/R437A/R479K/R491K/S449T/S456T/S499T/T430S/V431I); assay: as above; assay type: cell-based; settings: 100 μM glutamate + 3 μM glycine; N.E. = no effect at 10 μM TCN-201
Method in brief: as §1

[10] = target: GluN1/GluN2A L777A (Rattus norvegicus, UniProt P35439+Q00959, L777A); assay: Two-electrode voltage-clamp recordings, Xenopus oocytes; assay type: cell-based; settings: 100 μM glutamate + 3 μM glycine
[11] = target: GluN1/GluN2A V783F (Rattus norvegicus, UniProt P35439+Q00959, V783F); assay: as above; assay type: cell-based; settings: 100 μM glutamate + 3 μM glycine
[12] = target: GluN1/GluN2A T793R (Rattus norvegicus, UniProt P35439+Q00959, T793R); assay: as above; assay type: cell-based; settings: 100 μM glutamate + 3 μM glycine
[13] = target: GluN1 F754A co-expressed with GluN2A (Rattus norvegicus, UniProt P35439+Q00959, F754A); assay: as above; assay type: cell-based; settings: 100 μM glutamate + 3 μM glycine
[14] = target: GluN1/GluN2A V783T (Rattus norvegicus, UniProt P35439+Q00959, V783T); assay: as above; assay type: cell-based; settings: 100 μM glutamate + 3 μM glycine
[15] = target: GluN1/GluN2A E789A (Rattus norvegicus, UniProt P35439+Q00959, E789A); assay: as above; assay type: cell-based; settings: 100 μM glutamate + 3 μM glycine
[16] = target: GluN1/GluN2B (Rattus norvegicus, UniProt P35439+Q00960); assay: as above; assay type: cell-based; settings: 100 μM glutamate + 3 μM glycine; N.E. = no effect at 10 μM TCN-201
GluN1/GluN2B, sequence (Q00960 27-1482, other chains not shown): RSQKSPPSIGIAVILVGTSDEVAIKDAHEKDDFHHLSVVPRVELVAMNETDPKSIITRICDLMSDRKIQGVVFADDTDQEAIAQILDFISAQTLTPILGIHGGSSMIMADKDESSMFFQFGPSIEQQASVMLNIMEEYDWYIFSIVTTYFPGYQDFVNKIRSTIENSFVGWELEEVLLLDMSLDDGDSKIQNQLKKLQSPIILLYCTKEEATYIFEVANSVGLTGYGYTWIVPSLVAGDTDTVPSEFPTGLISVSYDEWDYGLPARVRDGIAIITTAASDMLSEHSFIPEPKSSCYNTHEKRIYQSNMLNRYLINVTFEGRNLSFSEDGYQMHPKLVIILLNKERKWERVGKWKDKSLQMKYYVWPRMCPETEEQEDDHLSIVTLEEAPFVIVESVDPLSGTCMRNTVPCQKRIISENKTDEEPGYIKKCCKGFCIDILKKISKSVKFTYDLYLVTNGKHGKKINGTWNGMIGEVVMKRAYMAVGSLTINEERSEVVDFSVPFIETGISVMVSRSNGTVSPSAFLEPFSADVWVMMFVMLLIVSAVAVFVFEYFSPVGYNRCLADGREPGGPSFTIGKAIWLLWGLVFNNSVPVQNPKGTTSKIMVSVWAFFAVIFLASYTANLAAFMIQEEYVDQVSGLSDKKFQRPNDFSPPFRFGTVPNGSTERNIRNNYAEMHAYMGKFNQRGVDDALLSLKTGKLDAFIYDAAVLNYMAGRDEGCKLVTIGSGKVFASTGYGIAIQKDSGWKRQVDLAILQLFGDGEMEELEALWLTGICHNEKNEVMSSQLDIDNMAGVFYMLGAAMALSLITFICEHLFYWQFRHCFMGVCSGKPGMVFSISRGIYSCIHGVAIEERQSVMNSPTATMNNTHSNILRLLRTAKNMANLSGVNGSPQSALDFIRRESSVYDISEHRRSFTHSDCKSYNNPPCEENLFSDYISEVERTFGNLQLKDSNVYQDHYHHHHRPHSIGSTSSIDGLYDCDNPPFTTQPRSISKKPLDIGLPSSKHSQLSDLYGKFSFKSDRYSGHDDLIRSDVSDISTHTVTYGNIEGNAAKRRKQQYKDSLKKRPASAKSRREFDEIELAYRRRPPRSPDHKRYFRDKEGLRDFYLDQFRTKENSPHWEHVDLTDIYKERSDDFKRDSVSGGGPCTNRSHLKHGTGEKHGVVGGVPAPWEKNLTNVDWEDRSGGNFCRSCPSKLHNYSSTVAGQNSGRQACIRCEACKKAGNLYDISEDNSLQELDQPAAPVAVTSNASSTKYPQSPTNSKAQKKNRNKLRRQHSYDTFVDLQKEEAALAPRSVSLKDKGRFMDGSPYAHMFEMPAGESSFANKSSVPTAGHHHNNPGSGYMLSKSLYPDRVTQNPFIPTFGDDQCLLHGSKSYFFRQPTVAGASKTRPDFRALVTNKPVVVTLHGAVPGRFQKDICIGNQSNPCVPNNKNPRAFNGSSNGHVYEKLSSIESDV

[17] = target: GluK2 kainate receptors (Rattus norvegicus, UniProt P42260); assay: Two-electrode voltage-clamp recordings, Xenopus oocytes; assay type: cell-based; settings: 10 μM TCN-201
GluK2 kainate receptors, sequence (P42260 32-908): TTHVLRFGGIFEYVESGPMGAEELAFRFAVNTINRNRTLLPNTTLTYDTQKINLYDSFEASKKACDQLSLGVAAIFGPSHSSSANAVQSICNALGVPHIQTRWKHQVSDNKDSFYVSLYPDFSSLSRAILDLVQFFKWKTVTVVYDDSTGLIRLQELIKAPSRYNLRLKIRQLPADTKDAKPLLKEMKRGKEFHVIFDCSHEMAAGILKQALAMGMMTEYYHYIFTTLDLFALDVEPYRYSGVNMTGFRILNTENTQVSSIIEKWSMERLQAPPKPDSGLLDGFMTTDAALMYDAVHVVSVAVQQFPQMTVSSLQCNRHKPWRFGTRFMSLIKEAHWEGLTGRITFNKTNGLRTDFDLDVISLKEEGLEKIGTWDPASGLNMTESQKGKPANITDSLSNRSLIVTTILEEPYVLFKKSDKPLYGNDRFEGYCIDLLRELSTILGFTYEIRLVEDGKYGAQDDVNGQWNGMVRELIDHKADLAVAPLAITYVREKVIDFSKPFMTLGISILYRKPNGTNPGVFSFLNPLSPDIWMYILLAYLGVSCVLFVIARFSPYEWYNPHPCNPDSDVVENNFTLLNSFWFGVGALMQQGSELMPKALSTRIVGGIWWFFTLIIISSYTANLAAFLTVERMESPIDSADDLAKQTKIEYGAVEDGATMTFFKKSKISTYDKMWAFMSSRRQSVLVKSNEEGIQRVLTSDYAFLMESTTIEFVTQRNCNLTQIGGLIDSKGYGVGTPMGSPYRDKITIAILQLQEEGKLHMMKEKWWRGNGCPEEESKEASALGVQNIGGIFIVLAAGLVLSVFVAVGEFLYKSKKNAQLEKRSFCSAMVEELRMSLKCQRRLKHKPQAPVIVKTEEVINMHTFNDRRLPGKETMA
Method in brief: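 Xenopus laevis oocytes (female) were injected with in vitro transcribed cRNA and recorded by two-electrode voltage clamp 3–4 d after injection at 23°C, holding at −40 mV. Voltage and current electrodes held 0.3 and 3.0 M KCl.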

[18] = target: GluN1/GluN2A L780A (Rattus norvegicus, UniProt P35439+Q00959, L780A); assay: Two-electrode voltage-clamp recordings, Xenopus oocytes; assay type: cell-based; settings: 100 μM glutamate + 3 μM glycine
[19] = target: GluN1/GluN2A Q781A (Rattus norvegicus, UniProt P35439+Q00959, Q781A); assay: as above; assay type: cell-based; settings: 100 μM glutamate + 3 μM glycine
[20] = target: GluN1/2D-(2A S2) (Rattus norvegicus, UniProt P35439+Q62645, A747T/D725Y/D811G/E700D/E740D/H791Q/I813M/K706R/K717R/K766R/K779Y/L705F/L808V/M763K/M815E/P736R/P799Q/Q699H/Q701Y/Q744S/R693K/R737G/R765G/R795P/R818T/S688T/S721N/S728Q/S822T/T686Q/T743V/T783S/V731T/V780I/Y702S/Y733F); assay: Two-electrode voltage-clamp recordings, Xenopus oocytes; assay type: cell-based; settings: 100 μM glutamate + 3 μM glycine
Method in brief: as §1

SMILES: O=C(NNC(=O)c1ccc(CNS(=O)(=O)c2ccc(F)c(Cl)c2)cc1)c1ccccc1 [TCN-201, 3-chloro-4-fluoro-N-[(4-[(2-(phenylcarbonyl)hydrazino)carbonyl]phenyl)methyl]-benzenesulfonamide]
- TCN-201 activity IC50 [1]: did not affect TCN-201 sensitivity
- TCN-201 activity Max. % inhibition [1]: 97 ± 1%
- TCN-201 activity nH [1]: 1.5
- Kb [2]: 2140 nM
- TCN-201 activity IC50 [3]: no inhibition was observed and N.E.
- TCN-201 activity Max. % inhibition [4]: 80 ± 2%
- TCN-201 activity nH [4]: 1.9
- TCN-201 activity Max. % inhibition [5]: 89 ± 3%
- TCN-201 activity nH [5]: 1.4
- TCN-201 activity Max. % inhibition [6]: 82 ± 3%
- TCN-201 activity nH [6]: 1.7
- solubility [7]: 18 µM (≈ 8.31 µg/mL)
- TCN-201 activity IC50 [8]: did not inhibit and N.E.
- TCN-201 activity IC50 [9]: did not introduce TCN-201 sensitivity and N.E.
- TCN-201 activity Max. % inhibition [10]: 98 ± 1%
- TCN-201 activity nH [10]: 1.2
- TCN-201 activity Max. % inhibition [11]: 80 ± 2%
- TCN-201 activity nH [11]: 1.8
- TCN-201 activity Max. % inhibition [12]: 94 ± 2%
- TCN-201 activity nH [12]: 2.2
- TCN-201 activity Max. % inhibition [13]: 98 ± 1%
- TCN-201 activity nH [13]: 1.4
- TCN-201 activity Max. % inhibition [14]: 91 ± 1%
- TCN-201 activity nH [14]: 1.5
- TCN-201 activity Max. % inhibition [15]: 96 ± 1%
- TCN-201 activity nH [15]: 1.4
- TCN-201 activity IC50 [16]: did not inhibit and N.E.
- Effect on responses activated by 100 μM glutamate [17]: did not affect responses
- Response, % of control at 10 μM TCN-201 [18]: 67% of control at 10 μM TCN-201
- TCN-201 activity Max. % inhibition [19]: 94 ± 2%
- TCN-201 activity nH [19]: 1.9
- TCN-201 activity Max. % inhibition [20]: 91 ± 4%
- TCN-201 activity nH [20]: 2.1
